Like-named read-outs stand apart in the source and are kept apart here.
Key:
HEK 293 cells = assay: CellTiter-Glo cytotoxicity qHTS, HEK 293; assay type: cell-based, human; details: for cell killing of HEK 293 cells (in words): 48 hr; for EC50: read-out: EC50 HEK 293; for cell killing of HEK 293 compared with cancer cell line KB-3–1 (in words): pan-active outliers, 12 dose-point confirmation
Outline: (§1)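 HEK 293 (250 cells/well) or NIH 3T3 (400 cells/well) are seeded in 5 μL. Dosing: annotated library 8-pt (0.6 nM–46 μM) or 11-pt (0.8 nM–46 μM); diversity library 4-pt, mostly 115, 58, 12 and 2.3 μM; cherry-picks confirmed over 12 points, 0.3 nM–46 μM final. Incubate 48 hr at 37 °C, then read CellTiter-Glo luminescence after 10 min. Normalize to DMSO and 9.2 μM bortezomib; EC50 from a four-parameter logistic fit.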

NIH 3T3 cells = assay: CellTiter-Glo cytotoxicity qHTS, NIH 3T3; assay type: cell-based, murine; details: for cell killing of NIH 3T3 cells (in words): 48 hr; for EC50: read-out: EC50 NIH 3T3; for cell killing of NIH 3T3 compared with cancer cell line KB-3–1 (in words): pan-active outliers, 12 dose-point confirmation
Outline: as §1

KB 3–1 cells = assay: CellTiter-Glo cytotoxicity qHTS, KB 3-1; assay type: cell-based, human; details: for cell killing of KB 3–1 cells (in words): 48 hr; for EC50: read-out: EC50 KB 3–1
Outline: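 HeLa-derived KB 3–1 cells are seeded at 500 cells/well in 5 μL. Annotated library is tested 8-pt (0.6 nM–46 μM, 1:5) or 11-pt (0.8 nM–46 μM, 1:3); cherry-picks are retested 12-pt, 0.3 nM–46 μM final. Incubate 48 hr at 37 °C, then read CellTiter-Glo luminescence after 10 min at room temperature. Normalize to DMSO and 9.2 μM bortezomib; EC50 from a four-parameter logistic fit.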

CRL-7250 cells = assay: CellTiter-Glo cytotoxicity qHTS, CRL-7250; assay type: cell-based, human; details: for cell killing of CRL-7250 cells (in words): CellTiter-Glo, 48 hr
Outline: (§2)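 CRL-7250 (primary) or HaCat cells are seeded at 500 cells/well in 5 μL medium. Test compound is pin-transferred as an 8-pt series (0.6 nM–46 μM, 1:5) or an 11-pt series (0.8 nM–46 μM, 1:3). Incubate 48 hr at 37 °C and 85% humidity. Add CellTiter-Glo and read luminescence after 10 min at room temperature. Normalize to DMSO (0%) and 9.2 μM bortezomib (−100%); EC50 comes from a four-parameter logistic fit.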

[1] = molecular target: T1, CTG engineered firefly luciferase (Photuris pensylvanica, UniProt Q27757); assay: CellTiter-Glo luciferase counter-assay; assay type: biochemical; details: read-out: EC50 CTG Luciferase; cell-free media with CTG and ATP added as substrate
T1 sequence (Q27757 1-545): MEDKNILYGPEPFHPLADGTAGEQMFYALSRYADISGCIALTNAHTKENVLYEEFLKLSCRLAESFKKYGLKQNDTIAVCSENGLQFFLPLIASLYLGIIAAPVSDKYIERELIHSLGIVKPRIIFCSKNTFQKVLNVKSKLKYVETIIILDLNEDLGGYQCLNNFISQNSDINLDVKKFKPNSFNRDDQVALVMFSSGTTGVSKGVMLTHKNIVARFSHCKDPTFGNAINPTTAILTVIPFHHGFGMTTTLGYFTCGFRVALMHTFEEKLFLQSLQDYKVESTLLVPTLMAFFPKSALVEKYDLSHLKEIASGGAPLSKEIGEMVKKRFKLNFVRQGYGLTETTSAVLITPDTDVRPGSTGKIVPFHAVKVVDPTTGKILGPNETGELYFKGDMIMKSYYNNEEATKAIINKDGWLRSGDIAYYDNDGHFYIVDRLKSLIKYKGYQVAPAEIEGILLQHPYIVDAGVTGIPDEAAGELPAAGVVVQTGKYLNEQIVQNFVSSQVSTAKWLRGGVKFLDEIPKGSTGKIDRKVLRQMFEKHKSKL

[2] = molecular target: Photinus pyralis luciferase (Photinus pyralis, UniProt P08659); assay: Firefly luciferase inhibition assay; assay type: biochemical; details: read-out: EC50 Luciferase; 10 nM Photinus pyralis luciferase, 10 μM ATP, 10 μM D-Luciferin
HEK293 cells = assay: Bright-field microscopy of treated cells; assay type: cell-based, human; details: 48 hr, at concentrations suggested to be cytotoxic by CTG dose-response data
HaCat cells = assay: CellTiter-Glo cytotoxicity qHTS, HaCat; assay type: cell-based, human
Outline: as §2

[3] = CellTiter-Glo, 48 hr incubation

Chain of Photinus pyralis luciferase (P08659 whole entry): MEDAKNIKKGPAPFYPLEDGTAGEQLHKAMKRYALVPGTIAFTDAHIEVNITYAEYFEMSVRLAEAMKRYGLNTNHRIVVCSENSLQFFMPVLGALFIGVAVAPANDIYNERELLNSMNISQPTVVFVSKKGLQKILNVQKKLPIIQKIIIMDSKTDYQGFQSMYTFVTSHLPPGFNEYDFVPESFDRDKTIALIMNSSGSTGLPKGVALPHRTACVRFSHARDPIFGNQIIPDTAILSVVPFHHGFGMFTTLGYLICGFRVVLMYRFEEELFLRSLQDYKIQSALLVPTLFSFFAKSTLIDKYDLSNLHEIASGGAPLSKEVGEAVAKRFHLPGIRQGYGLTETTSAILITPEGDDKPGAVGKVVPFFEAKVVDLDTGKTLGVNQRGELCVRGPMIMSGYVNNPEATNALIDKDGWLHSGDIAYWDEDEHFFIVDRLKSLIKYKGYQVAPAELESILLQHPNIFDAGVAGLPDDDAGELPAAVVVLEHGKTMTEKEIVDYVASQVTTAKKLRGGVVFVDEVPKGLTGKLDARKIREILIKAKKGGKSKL

c1cc(-c2cnn3cc(-c4ccc(N5CCNCC5)cc4)cnc23)c2cccnc2c1 [LDN-212854]
cell killing of HEK 293 cells (in words) (HEK 293 cells; CellTiter-Glo): partial killing
EC50 (HEK 293 cells; [3]): 16400 nM
cell killing of NIH 3T3 cells (in words) (NIH 3T3 cells; CellTiter-Glo): no effect
cell killing of KB 3–1 cells (in words) (KB 3–1 cells; CellTiter-Glo): complete killing
EC50 (KB 3–1 cells; [3]): 4100 nM
cell killing of CRL-7250 cells (in words) (CRL-7250 cells): no effect

COc1cccc(-c2ncc3c(n2)OCCN(c2ccccc2)C3=O)c1 [NCGC00413522]
EC50 [1]: 26600 nM
EC50 [2]: 890 nM
cell growth by bright-field microscopy (HEK293 cells): unaffected cell growth

O=C1c2cnc(-c3cc4ccccc4o3)nc2OCCN1c1ccccc1 [NCGC00413607]
EC50 [1]: 7300 nM
EC50 [2]: 80 nM
cell growth by bright-field microscopy (HEK293 cells): unaffected cell growth

O=C(c1ccc(Cl)cc1)N1CCOCC2(CN(Cc3cc(F)cc(F)c3)C2)C1 [NCGC00419015]
EC50 (HEK 293 cells; [3]): 510 nM
EC50 (NIH 3T3 cells; [3]): 720 nM
EC50 (KB 3–1 cells; [3]): 640 nM

Cc1nn2c(c1-c1ccccc1-c1ccccc1)N(CC1CC1)CCC2 [NCGC00420435]
cell killing of HEK 293 compared with cancer cell line KB-3–1 (in words) (HEK 293 cells): greater cell killing
cell killing of NIH 3T3 compared with cancer cell line KB-3–1 (in words) (NIH 3T3 cells): greater cell killing

Cc1nn2c(c1-c1ccccc1Oc1ccccc1)N(Cc1ccccc1O)CCC2 [NCGC00420455]
cell killing of HEK 293 compared with cancer cell line KB-3–1 (in words) (HEK 293 cells): greater cell killing
cell killing of NIH 3T3 compared with cancer cell line KB-3–1 (in words) (NIH 3T3 cells): greater cell killing

Cc1nn2c(c1-c1ccccc1-c1ccccc1)N(Cc1ccc(O)cc1)CCC2 [NCGC00420512]
cell killing of HEK 293 compared with cancer cell line KB-3–1 (in words) (HEK 293 cells): greater cell killing
cell killing of NIH 3T3 compared with cancer cell line KB-3–1 (in words) (NIH 3T3 cells): greater cell killing

O=C(Nc1ccccc1)OC[C@H]1C[C@@H]2CCN1C[C@@H]2c1cc(C2CCCC2)nc(-c2ccncc2)n1 [NCGC00421344]
potency in HEK 293 cell relative to the other two cell lines (NIH 3T3, KB 3–1) (HEK 293 cells; CellTiter-Glo EC50 comparison): > 10 fold

COc1ncc2cc(C(=O)Nc3cc(C(=O)NCc4cccc(Cl)c4)ccc3Cl)c(=O)[nH]c2n1 [TC-S7004]
cell killing of HEK 293 cells (in words) (HEK 293 cells; CellTiter-Glo): no effect
cell killing of NIH 3T3 cells (in words) (NIH 3T3 cells; CellTiter-Glo): no effect
cell killing of HaCat cells (in words) (HaCat cells; CellTiter-Glo, 48 hr): no effect
cell killing of KB 3–1 cells (in words) (KB 3–1 cells; CellTiter-Glo): complete killing
EC50 (KB 3–1 cells; [3]): 3200 nM
cell killing of CRL-7250 cells (in words) (CRL-7250 cells): no effect

CC(C)C[C@H](NC(=O)[C@@H](NC(=O)c1cccc(-c2ccccc2)n1)[C@@H](C)O)B(O)O [delanzomib]
EC50 (HEK 293 cells; Homo sapiens, HEK293, 48 h): 148 nM
EC50 (NIH 3T3 cells; Mus musculus, NIH3T3, 48 h): 82 nM
EC50 (HaCat cells; Homo sapiens, HaCaT, 48 h, read-out: EC50 HaCat): 326 nM
EC50 (KB 3–1 cells; Homo sapiens, KB 3-1, 48 h): 186 nM
EC50 (CRL-7250 cells; Homo sapiens, 48 h, read-out: EC50 CRL-7250): 205 nM

From PMC10791069 (SLAS discovery : advancing life sciences R & D, 2019)
